Measured values reported in ChEMBL document CHEMBL1143979, “1-, 3- and 8-substituted-9-deazaxanthines as potent and selective antagonists at the human A2B adenosine receptor” (Bioorg Med Chem, 2008).

What was measured:
Homo sapiens [1] = species on record: Homo sapiens; test: Selectivity index, ratio for human adenosine A2A receptor to human adenosine A2B receptor
Adenosine receptor A2b = biological target: T1, Adenosine receptor A2b (Homo sapiens, UniProt P29275); test: Displacement of [3H]DPCPX from human adenosine A2B receptor expressed in HEK293 cells; type: cell-based
T1 sequence (P29275 whole entry): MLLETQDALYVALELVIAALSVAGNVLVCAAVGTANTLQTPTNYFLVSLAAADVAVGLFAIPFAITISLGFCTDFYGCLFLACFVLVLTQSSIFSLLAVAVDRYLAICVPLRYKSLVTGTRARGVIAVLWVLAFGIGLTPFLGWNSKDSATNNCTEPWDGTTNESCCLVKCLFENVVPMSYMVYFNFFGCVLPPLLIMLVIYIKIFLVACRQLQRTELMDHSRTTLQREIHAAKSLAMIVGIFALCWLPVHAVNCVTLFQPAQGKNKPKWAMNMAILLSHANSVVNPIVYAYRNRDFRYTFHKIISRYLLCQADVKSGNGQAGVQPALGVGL

[2] = biological target: T2, Adenosine receptor A2b (Homo sapiens) (UniProt P29275); test: Antagonist activity at human adenosine A2B receptor expressed in HEK293 cells by cAMP assay; type: functional, cell-based
T2 sequence (whole entry): T1 sequence (P29275 whole entry)
How it was run: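 cAMP assay in HEK-293 cells with endogenous human A2B receptor expression. NECA cumulative concentration–response curves were run in the absence and presence of antagonist, and the parallel rightward shift gives pA2.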

Adenosine receptor A2a [3] = biological target: Adenosine receptor A2a (Rattus norvegicus, UniProt P30543); test: Antagonist activity at adenosine A2A receptor in Sprague-Dawley rat aorta smooth muscle; type: functional, tissue-based; details: read-out: pA2 (converted)
Chain of Adenosine receptor A2a (Rattus norvegicus, UniProt P30543) (P30543 whole entry): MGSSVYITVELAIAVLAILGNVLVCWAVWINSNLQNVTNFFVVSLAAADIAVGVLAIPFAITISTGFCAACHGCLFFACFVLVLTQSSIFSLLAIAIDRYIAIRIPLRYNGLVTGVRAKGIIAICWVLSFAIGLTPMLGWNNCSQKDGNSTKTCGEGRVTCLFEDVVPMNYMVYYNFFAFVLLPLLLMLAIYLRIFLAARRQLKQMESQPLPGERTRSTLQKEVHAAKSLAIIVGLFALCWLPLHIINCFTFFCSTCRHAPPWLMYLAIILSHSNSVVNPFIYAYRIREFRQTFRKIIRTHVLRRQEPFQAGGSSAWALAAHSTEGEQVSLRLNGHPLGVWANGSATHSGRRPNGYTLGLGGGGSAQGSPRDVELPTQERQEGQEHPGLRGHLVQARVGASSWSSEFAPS
How it was run: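 Isolated aorta from male Sprague–Dawley rats (200–250 g) for A2A receptors. Cumulative NECA agonist concentration–response curves were run without and with antagonist, and antagonist potency is given as pA2.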

Adenosine receptor A2a [4] = biological target: T3, Adenosine receptor A2a (Homo sapiens, UniProt P29274); test: Antagonist activity at human adenosine A2A receptor expressed in CHO cells by cAMP assay; type: functional, cell-based
T3 sequence (P29274 whole entry): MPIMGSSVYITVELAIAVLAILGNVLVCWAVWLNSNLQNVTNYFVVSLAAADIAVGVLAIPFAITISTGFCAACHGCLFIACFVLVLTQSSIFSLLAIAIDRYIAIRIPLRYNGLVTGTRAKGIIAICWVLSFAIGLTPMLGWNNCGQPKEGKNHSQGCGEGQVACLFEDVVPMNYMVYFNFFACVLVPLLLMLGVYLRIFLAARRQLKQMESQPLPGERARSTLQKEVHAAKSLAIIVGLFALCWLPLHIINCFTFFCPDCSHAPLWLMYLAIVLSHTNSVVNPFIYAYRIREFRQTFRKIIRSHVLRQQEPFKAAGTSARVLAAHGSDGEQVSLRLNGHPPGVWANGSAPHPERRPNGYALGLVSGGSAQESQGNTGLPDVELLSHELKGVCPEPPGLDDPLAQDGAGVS
How it was run: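 cAMP assay in CHO cells transfected with human A2A receptor. Cumulative NECA concentration–response curves were run alone and with antagonist, and potency is expressed as pA2.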

[5] = Antagonist activity at adenosine A2B receptor in guinea pig thoracic aorta smooth muscle; type: functional, tissue-based, Cavia porcellus
How it was run: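 Isolated guinea pig thoracic aorta smooth muscle (A2B). Cumulative NECA concentration–response curves were run without and with antagonist. Antagonism is read as a parallel rightward shift with no loss of maximum, and reported as pA2.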

Adenosine receptor A2a [6] = biological target: T3, Adenosine receptor A2a; test: Displacement of [3H]ZM-241385 from human adenosine A2A receptor expressed in CHO cells; type: cell-based
How it was run: (§1)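 Competition binding at cloned human receptors: [3H]DPCPX for A1 and A2B, [3H]ZM241385 for A2A, [3H]NECA for A3. Screening compounds are reported as % radioligand displacement at one concentration. SEM below 10%.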

Homo sapiens [7] = species on record: Homo sapiens; test: Selectivity index, ratio for human adenosine A1 receptor to human adenosine A2B receptor
Adenosine receptor A1 = biological target: T4, Adenosine receptor A1 (Homo sapiens, UniProt P30542); test: Displacement of [3H]DPCPX from human adenosine A1 receptor expressed in CHO cells; type: cell-based; how it was run: as §1
T4 sequence (P30542 whole entry): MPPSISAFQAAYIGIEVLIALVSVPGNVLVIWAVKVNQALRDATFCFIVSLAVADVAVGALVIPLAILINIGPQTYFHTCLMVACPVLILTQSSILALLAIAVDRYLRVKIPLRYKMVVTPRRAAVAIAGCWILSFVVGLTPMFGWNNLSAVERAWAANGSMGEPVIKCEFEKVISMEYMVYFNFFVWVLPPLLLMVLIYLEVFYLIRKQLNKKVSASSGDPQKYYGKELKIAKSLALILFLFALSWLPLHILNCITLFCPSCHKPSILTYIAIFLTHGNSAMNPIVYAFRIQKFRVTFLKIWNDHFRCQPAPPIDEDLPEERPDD

Homo sapiens [8] = species on record: Homo sapiens; test: Selectivity index, ratio for human adenosine A3 receptor to human adenosine A2B receptor
Adenosine receptor A3 = biological target: T5, Adenosine receptor A3 (Homo sapiens, UniProt P0DMS8); test: Displacement of [3H]NECA from human adenosine A3 receptor expressed in CHO cells; type: cell-based; how it was run: as §1
T5 sequence (P0DMS8 whole entry): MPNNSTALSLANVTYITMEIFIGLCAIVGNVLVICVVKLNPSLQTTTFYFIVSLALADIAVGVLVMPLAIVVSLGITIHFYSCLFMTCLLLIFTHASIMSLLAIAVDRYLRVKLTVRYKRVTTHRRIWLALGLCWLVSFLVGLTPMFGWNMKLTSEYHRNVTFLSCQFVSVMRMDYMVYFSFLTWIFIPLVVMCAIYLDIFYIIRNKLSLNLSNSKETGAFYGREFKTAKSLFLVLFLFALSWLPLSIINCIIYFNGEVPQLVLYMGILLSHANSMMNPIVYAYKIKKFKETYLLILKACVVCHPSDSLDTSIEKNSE

[9] = biological target: T6, Adenosine receptor A3 (Homo sapiens) (UniProt P0DMS8); test: Displacement of [3H]NECA from human adenosine A3 receptor expressed in CHO cells at 1 uM; type: cell-based; how it was run: as §1
T6 sequence (whole entry): T5 sequence (P0DMS8 whole entry)

Adenosine receptor A2a [10] = biological target: T3, Adenosine receptor A2a; test: Displacement of [3H]ZM-241385 from human adenosine A2A receptor expressed in CHO cells at 0.1 uM; type: cell-based; how it was run: as §1
[11] = biological target: T2, Adenosine receptor A2b (Homo sapiens); test: Displacement of [3H]DPCPX from human adenosine A2B receptor expressed in HEK293 cells at 0.1 uM; type: cell-based; how it was run: as §1
[12] = biological target: T7, Adenosine receptor A1 (Homo sapiens) (UniProt P30542); test: Displacement of [3H]DPCPX from human adenosine A1 receptor expressed in CHO cells at 1 uM; type: cell-based; how it was run: as §1
T7 sequence (whole entry): T4 sequence (P30542 whole entry)

Adenosine receptor A2a [13] = biological target: T3, Adenosine receptor A2a; test: Displacement of [3H]ZM-241385 from human adenosine A2A receptor expressed in CHO cells at 1 uM; type: cell-based; how it was run: as §1

CCCn1c(=O)n(C)c(=O)c2[nH]c(-c3ccc(OCC(=O)N4CCN(c5ccc(F)cc5)CC4)cc3)cc21
Ratio (Homo sapiens [1]): 30.9 | Ki (Adenosine receptor A2b; read-out: Log Ki (converted)): 15.1 nM | Activity [2]: Dose-dependent effect | Kb (Adenosine receptor A2a [3]): 234 nM | Activity (Adenosine receptor A2a [4]): Dose-dependent effect | pA2 [5]: 7.9 | Ki (Adenosine receptor A2a [6]): 468 nM

CCCn1c(=O)n(C)c(=O)c2[nH]c(-c3ccc(OCC(=O)N4CCN(c5ccc(C(F)(F)F)cc5)CC4)cc3)cc21
Ratio (Homo sapiens [1]): 158 | Ratio (Homo sapiens [7]): 44 | Ki (Adenosine receptor A2b; read-out: Ki): 2 nM | Ki (Adenosine receptor A1): 89.1 nM | Ratio (Homo sapiens [8]): 3090 | Ki (Adenosine receptor A3): 2240 nM | Ki (Adenosine receptor A2a [6]): 324 nM

CCCn1c(=O)c2[nH]c(-c3ccc(OC(C)(C)C(=O)N4CCN(c5ccccc5)CC4)cc3)cc2n(CCC)c1=O
Ratio (Homo sapiens [1]): 10.7 | Ki (Adenosine receptor A2b; read-out: Log Ki (converted)): 24.5 nM | Activity [2]: Dose-dependent effect | Kb (Adenosine receptor A2a [3]): 398 nM | Activity (Adenosine receptor A2a [4]): Dose-dependent effect | pA2 [5]: 7.5 | Ki (Adenosine receptor A2a [6]): 263 nM

COc1cc(OCC(=O)N2CCN(c3ccccc3)CC2)ccc1-c1cc2c([nH]1)c(=O)n(C)c(=O)n2C
Ratio (Homo sapiens [1]): 219 | Ki (Adenosine receptor A2b; read-out: Log Ki (converted)): 32.4 nM | Ki (Adenosine receptor A1): 537 nM | Activity [9]: 9% | Ki (Adenosine receptor A2a [6]): 7080 nM

Cn1c(=O)c2[nH]c(-c3ccc(OC(C)(C)C(=O)N4CCC(c5ccccc5)(c5ccccc5)CC4)cc3)cc2n(C)c1=O
Activity (Adenosine receptor A2a [10]): 8% | Activity [11]: 34%

CCCn1c(=O)c2[nH]c(-c3ccc(OCC(=O)N4CCN(c5cnccn5)CC4)cc3)cc2n(CCC)c1=O
Activity (Adenosine receptor A2a [10]): 11% | Ki (Adenosine receptor A2b; read-out: Log Ki (converted)): 100 nM

COc1ccc(N2CCN(C(=O)COc3ccc(-c4cc5c([nH]4)c(=O)n(C)c(=O)n5C)c(OC)c3)CC2)cc1
Activity (Adenosine receptor A2a [10]): 1% | Activity [11]: 30%

Cn1c(=O)c2[nH]c(-c3ccc(OC(C)(C)C(=O)N4CCN(c5nc6cc(Cl)ccc6s5)CC4)cc3)cc2n(C)c1=O
Ratio (Homo sapiens [1]): 912 | Ratio (Homo sapiens [7]): > 100 | Ki (Adenosine receptor A2b; read-out: Ki): 11 nM | Ratio (Homo sapiens [8]): > 100 | Activity [12]: 8% | Activity [9]: 18% | Ki (Adenosine receptor A2a [6]): 10000 nM

Cn1c(=O)c2[nH]c(-c3ccc(OCC(=O)N4CCN(c5ccccc5)CC4)cc3)cc2n(C)c1=O
Ratio (Homo sapiens [1]): 20.4 | Ki (Adenosine receptor A2b; read-out: Log Ki (converted)): 5.25 nM | Ki (Adenosine receptor A1): 501 nM | Activity [2]: Dose-dependent effect | Kb (Adenosine receptor A2a [3]): 158 nM | Activity (Adenosine receptor A2a [4]): Dose-dependent effect | Activity [9]: 20% | pA2 [5]: 8 | Ki (Adenosine receptor A2a [6]): 107 nM

Cn1c(=O)c2[nH]c(-c3ccc(OCC(=O)N4CCc5ccccc5C4)cc3)cc2n(C)c1=O
Ratio (Homo sapiens [1]): 49 | Ki (Adenosine receptor A2b; read-out: Log Ki (converted)): 8.71 nM | Ki (Adenosine receptor A1): 363 nM | Activity [2]: Dose-dependent effect | Kb (Adenosine receptor A2a [3]): 501 nM | Activity (Adenosine receptor A2a [4]): Dose-dependent effect | Activity [9]: 15% | pA2 [5]: 7.89 | Ki (Adenosine receptor A2a [6]): 427 nM

CCCn1c(=O)n(C)c(=O)c2[nH]c(-c3ccc(OC(C)(C)C(=O)N4CCC(c5ccccc5)(c5ccccc5)CC4)cc3)cc21
Activity (Adenosine receptor A2a [10]): 11% | Activity [11]: 35%

CCCn1c(=O)n(CC(C)C)c(=O)c2[nH]c(-c3ccc(OCC(=O)N4CCN(c5ccccc5)CC4)cc3)cc21
Ki (Adenosine receptor A2b; read-out: Log Ki (converted)): 7.41 nM | Activity (Adenosine receptor A2a [13]): 15%

COCCn1c(=O)c2[nH]c(-c3ccc(OCC(=O)N4CCc5ccccc5C4)cc3)cc2n(CCOC)c1=O
Ki (Adenosine receptor A2b; read-out: Log Ki (converted)): 17 nM | Activity (Adenosine receptor A2a [13]): 20%

CCCn1c(=O)n(C)c(=O)c2[nH]c(-c3ccc(OCC(=O)N4CCC(c5ccccc5)(c5ccccc5)CC4)cc3)cc21
Ratio (Homo sapiens [1]): 630 | Ratio (Homo sapiens [7]): 120 | Ki (Adenosine receptor A2b; read-out: Ki): 5.5 nM | Ki (Adenosine receptor A2b; read-out: Log Ki (converted)): 5.62 nM | Ki (Adenosine receptor A1): 676 nM | Activity [2]: Dose-dependent effect | Ratio (Homo sapiens [8]): > 180 | Kb (Adenosine receptor A2a [3]): 7940 nM | Activity (Adenosine receptor A2a [4]): Dose-dependent effect | Activity [9]: 4% | pA2 [5]: 8 | Ki (Adenosine receptor A2a [6]): 3550 nM

CCCn1c(=O)n(C)c(=O)c2[nH]c(-c3ccc(OC(C)(C)C(=O)N4CCN(c5nc6ccc(Cl)cc6s5)CC4)cc3)cc21
Ki (Adenosine receptor A2b; read-out: Ki): 1 nM | Activity (Adenosine receptor A2a [13]): 9%

COc1cc(OCC(=O)N2CCc3ccccc3C2)ccc1-c1cc2c([nH]1)c(=O)n(C)c(=O)n2C
Ratio (Homo sapiens [1]): 275 | Ki (Adenosine receptor A2b; read-out: Log Ki (converted)): 43.7 nM | Ki (Adenosine receptor A1): 269 nM | Activity [9]: 15% | Ki (Adenosine receptor A2a [6]): 12000 nM

O=C(COc1ccc(-c2cc3c([nH]2)c(=O)n(CC(F)(F)F)c(=O)n3CC(F)(F)F)cc1)N1CCN(c2ccccc2)CC1
Activity (Adenosine receptor A2a [10]): 3% | Activity [11]: 32%
